The source made the active and inactive calls. The rule behind the calls is not given here.
What was measured:
HepG2 [1] = assay: Induction of cell cycle arrest on human HepG2 cells assessed as accumulation at G1 phase at 20 uM after 24 hrs by propidium iodide staining based flow cytometry (reference value: 66.5 +/- 1.4%); format: functional
HepG2 [2] = assay: Induction of cell cycle arrest on human HepG2 cells assessed as accumulation at G1 phase at 20 uM after 48 hrs by propidium iodide staining based flow cytometry (reference value: 62.7 +/- 0.5%); format: functional
Hep G2 (human) [3] = assay: Induction of apoptosis in human HepG2 cells assessed as induction of cytoplasmic shrinkage at 50 uM after 24 hrs by Annexin V-Fluos staining based fluorescent microscopy
MCF7 = assay: Antiproliferative activity against human MCF7 cells assessed as inhibition of cell proliferation after 72 hrs by MTT assay; format: functional, cell-based
Method in brief: (§1)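 Cells grown as monolayers in DMEM with 10% FBS, 2 mM L-glutamine, penicillin/streptomycin, 37 °C, 5% CO2. Seeded at 5000/well on day 0. Compounds added after 24 h as five serial dilutions (0,01 to 100 µM), DMSO ≤0.1%, then 72 h. MTT read-out converted to percentage growth. IC50 by linear regression; quadruplicates in three experiments.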

Hep G2 (human) [4] = assay: Induction of apoptosis in human HepG2 cells assessed as induction of apoptotic bodies at 50 uM after 24 hrs by Annexin V-Fluos staining based fluorescent microscopy
HepG2 [5] = assay: Induction of cell cycle arrest on human HepG2 cells assessed as accumulation at subG1 phase at 20 uM after 24 hrs by propidium iodide staining based flow cytometry (reference value: 2.9 +/- 1.1%); format: functional
Method in brief: (§2)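 HepG2 or SW620 cells were seeded at 25000 per well. After 24 h they were treated, then harvested 24 or 48 h later. Attached cells were trypsinized, pooled with floating cells, PBS-washed and fixed in 70% ethanol. Cells were stained with PI 1 µg/mL plus RNase A 0.2 µg/mL, and 10 000 events were acquired by flow cytometry. Phase percentages come from DNA histograms, in duplicate, with ANOVA at p < 0.05.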

HeLa = assay: Antiproliferative activity against human HeLa cells assessed as inhibition of cell proliferation after 72 hrs by MTT assay; format: functional, cell-based; method in brief: as §1
HepG2 [6] = assay: Induction of cell cycle arrest on human HepG2 cells assessed as accumulation at subG1 phase at 50 uM after 24 hrs by propidium iodide staining based flow cytometry (reference value: 2.9 +/- 1.1%); format: functional; method in brief: as §2
BJ = assay: Antiproliferative activity against human BJ cells assessed as inhibition of cell proliferation after 72 hrs by MTT assay; format: cell-based; details: 72 h; method in brief: as §1
HepG2 [7] = assay: Induction of cell cycle arrest on human HepG2 cells assessed as accumulation at G2/M phase at 50 uM after 48 hrs by propidium iodide staining based flow cytometry (reference value: 28.0 +/- 13.8%); format: functional
HepG2 [8] = assay: Induction of cell cycle arrest on human HepG2 cells assessed as accumulation at G1 phase at 50 uM after 24 hrs by propidium iodide staining based flow cytometry (reference value: 66.5 +/- 1.4%); format: functional
HepG2 [9] = assay: Induction of cell cycle arrest on human HepG2 cells assessed as accumulation at subG1 phase at 50 uM after 48 hrs by propidium iodide staining based flow cytometry (reference value: 1.7 +/- 0.5%); format: functional; method in brief: as §2
HepG2 [10] = assay: Induction of cell cycle arrest on human HepG2 cells assessed as accumulation at S phase at 50 uM after 48 hrs by propidium iodide staining based flow cytometry (reference value: 9.3 +/- 13.2%); format: functional; method in brief: as §2
HepG2 [11] = assay: Induction of cell cycle arrest on human HepG2 cells assessed as accumulation at S phase at 20 uM after 24 hrs by propidium iodide staining based flow cytometry (reference value: 17.0 +/- 2.9%); format: functional
HepG2 [12] = assay: Induction of cell cycle arrest on human HepG2 cells assessed as accumulation at G2/M phase at 20 uM after 48 hrs by propidium iodide staining based flow cytometry (reference value: 28.0 +/- 13.8%); format: functional
HepG2 [13] = assay: Induction of cell cycle arrest on human HepG2 cells assessed as accumulation at subG1 phase at 20 uM after 48 hrs by propidium iodide staining based flow cytometry (reference value: 1.7 +/- 0.5%); format: functional; method in brief: as §2
HepG2 [14] = assay: Induction of cell cycle arrest on human HepG2 cells assessed as accumulation at G2/M phase at 50 uM after 24 hrs by propidium iodide staining based flow cytometry (reference value: 16.5 +/- 1.6%); format: functional
SW-620 = assay: (§3) Antiproliferative activity against human SW620 cells assessed as inhibition of cell proliferation after 72 hrs by MTT assay; format: functional, cell-based; method in brief: as §1
[15] = as §3; format: functional, cell-based, SW-620; details: Homo sapiens, SW-620, 72 h; method in brief: as §1
HepG2 [16] = assay: Induction of cell cycle arrest on human HepG2 cells assessed as accumulation at S phase at 20 uM after 48 hrs by propidium iodide staining based flow cytometry (reference value: 9.3 +/- 13.2%); format: functional; method in brief: as §2
HepG2 [17] = assay: Antiproliferative activity against human HepG2 cells assessed as inhibition of cell proliferation after 72 hrs by MTT assay; format: functional, cell-based; method in brief: as §1
HepG2 [18] = assay: Induction of cell cycle arrest on human HepG2 cells assessed as accumulation at G2/M phase at 20 uM after 24 hrs by propidium iodide staining based flow cytometry (reference value: 16.5 +/- 1.6%); format: functional
HepG2 [19] = assay: Induction of cell cycle arrest on human HepG2 cells assessed as accumulation at G1 phase at 50 uM after 48 hrs by propidium iodide staining based flow cytometry (reference value: 62.7 +/- 0.5%); format: functional
HepG2 [20] = assay: Induction of cell cycle arrest on human HepG2 cells assessed as accumulation at S phase at 50 uM after 24 hrs by propidium iodide staining based flow cytometry (reference value: 17.0 +/- 2.9%); format: functional; method in brief: as §2

For N#Cc1ccc(/N=C2\c3ccccc3CN2c2ccc(C#N)cn2)nc1, the Activity (HepG2 [1]) was 58.1%, the Activity (HepG2 [2]) was 61% and the Activity (Hep G2 (human) [3]) was “inactive”. For the same compound, the inhibition (MCF7) was “Dose-dependent effect”, the IC50 (MCF7; Homo sapiens, MCF7, 72 h) was 71.2 µM and the Activity (Hep G2 (human) [4]) was “inactive”. For the same compound, the Activity (HepG2 [5]) was 6.6%, the inhibition (HeLa) was “Dose-dependent effect” and the IC50 (HeLa; Homo sapiens, HeLa, 72 h) was 8.81 µM. For the same compound, the Activity (HepG2 [6]) was 6.7%, the IC50 (BJ; Homo sapiens, BJ) was 63.8 µM and the “inhibition (INH)” value (BJ; human, bj) was “Dose-dependent effect”. It also gave an Activity (HepG2 [7]) of 20.3%, an Activity (HepG2 [8]) of 57.4% and an Activity (HepG2 [9]) of 8.4%. For the same compound, the Activity (HepG2 [10]) was 18.5%, the Activity (HepG2 [11]) was 21.5% and the Activity (HepG2 [12]) was 19.5%. For the same compound, the Activity (HepG2 [13]) was 5.7%, the Activity (HepG2 [14]) was 16.2% and the inhibition (SW-620) was “Dose-dependent effect”. For the same compound, the IC50 [15] was greater than 100 µM, the Activity (HepG2 [16]) was 19.5% and the inhibition (HepG2 [17]) was “Dose-dependent effect”. For the same compound, the IC50 (HepG2 [17]; HepG2, 72 h) was 9.41 µM, the Activity (HepG2 [18]) was 20.4% and the Activity (HepG2 [19]) was 61.2%. For the same compound, the Activity (HepG2 [20]) was 26.4%.

— ChEMBL document CHEMBL3352181, “Novel phenyl and pyridyl substituted derivatives of isoindolines: Synthesis, antitumor activity and DNA binding features” (Eur J Med Chem, 2014)
